IC50 data for eight molecules are collected here from ChEMBL document CHEMBL1124845, “Synthesis and antiviral activity of some 7-[(2-hydroxyethoxy)methyl]pyrazolo[3,4-d]pyrimidine analogues of sangivamycin and toyocamycin” (J Med Chem, 1990).

pIC50: −log10 of the molar value.

Usually pIC50 stands for −log10 of the IC50, conventionally taken in molar units.

In one assay the test system is Human betaherpesvirus 5. Briefly: Tested for antiviral activity against human cytomegalovirus (HCMV) by means of plaque reduction assay. The class given is functional, organism-based. A digest of the protocol: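 HFF monolayers (MEM(E), 10% FBS) were inoculated with about 50 PFU of a plaque-purified Towne strain HCMV isolate in 0.2 mL. Test compounds were included in the overlay medium and plaques counted. IC50 came from a linear regression of percent inhibition versus log concentration. Positive controls ran in all assays, with sets rejected if the control deviated >1.5 SD.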
In general terms: Plaques are areas of infected cells; plaque reduction assays count them against a control.

Assay [1] can be described thus: Tested for cytotoxic activity against human neoplastic cell line(KB cells). The class given is functional, cell-based. The gist of the method: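 KB cells were grown in MEM with Hank salts and 5% FBS. Inhibition of radioactive precursor incorporation into DNA, RNA and protein was measured. IC50s were obtained by regression of percent inhibition against log concentration, and the three values were averaged.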

Assay [2] is described as follows: (§1) Tested for cytotoxic activity against monkey kidney cells(BSC-1) cells. To be noted: Cercopithecidae. The class given is functional, cell-based. The gist of the method:
(§2)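 Cytotoxicity was scored visually on uninfected HFF or BSC-1 cells within the plaque-reduction plates. Drug-induced cytopathology was graded 0 to 4+ at 35- and 60-fold magnification on the day of staining for plaque enumeration.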

A further assay concerns HFF. In words: Tested for cytotoxic activity against human foreskin fibroblasts (HFF) cells. The class given is functional, cell-based. A digest of the protocol: as §2
In a further assay the test system is Human alphaherpesvirus 1. In words: Tested for antiviral activity against herpes simplex virus-1(HSV-1) by means of plaque reduction assay. Format: functional, organism-based. A digest of the protocol: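 Monolayer BSC-1 cells (MEM with Earle's salts, 10% FBS) infected with about 100 PFU HSV-1 strain S-148 in 0.2 mL inoculum. Compounds were dissolved in the overlay medium and plaques counted. IC50 was taken from a linear regression of percent inhibition against log concentration. An acyclovir or ganciclovir positive control was run in every assay, and sets deviating >1.5 SD were rejected.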

Another assay deals with BSC-1. The assay is described as §1. The class given is functional, cell-based, Cercopithecidae. Particulars: Chlorocebus aethiops. A digest of the protocol: as §2

As for `NC(=O)c1nn(COCCO)c2ncnc(N)c12`, the pIC50 (in the assay with Human betaherpesvirus 5; in assay [1]; in assay [2]; in the assay with HFF; in the assay on Human alphaherpesvirus 1) was less than 4.00 each time.
`NC(=S)c1nn(COCCO)c2ncnc(N)c12`: the pIC50 in the assay with Human betaherpesvirus 5 is 5.60; in assay [1] it was 4.62; in assay [2], 4.00; in the assay on HFF, 4.26; with Human alphaherpesvirus 1, 5.05.
Regarding `COC(=N)c1nn(COCCO)c2ncnc(N)c12`, the pIC50 (in the assay on Human betaherpesvirus 5; in assay [2]; in the assay with HFF; with Human alphaherpesvirus 1) was less than 4.00 each time.
Take `N#Cc1nn(COCCO)c2ncnc(N)c12`: the pIC50 (in the assay on Human betaherpesvirus 5; in assay [2]; with HFF; with Human alphaherpesvirus 1) was less than 4.00 each time.
Regarding `N#Cc1nnc2nc[nH]c(N)c1-2`, the pIC50 in the assay on Human betaherpesvirus 5 was 4.17; in the assay on BSC-1, less than 4.00; with HFF it was less than 4.00; in the assay with Human alphaherpesvirus 1, 4.80.
For the molecule `Nc1nc2c(ncn2COCCO)c(=O)[nH]1` [ACYCLOVIR], the negative-log IC50 (pIC50) (in assay [1]; in assay [2]; with HFF) was less than 4.00 throughout.
For `Nc1nc2c(ncn2COC(CO)CO)c(=O)[nH]1` [GANCICLOVIR], the pIC50 is 3.00 in assay [1], less than 4.00 in assay [2] and less than 4.00 in the assay with HFF.
Turning to `CC(=O)OCCOCn1nc(C#N)c2c(N)ncnc21`, the pIC50 was less than 4.00 in the assay with Human betaherpesvirus 5; 4.27 in assay [1]; less than 4.00 in assay [2]; less than 4.00 in the assay on HFF; less than 4.00 in the assay with Human alphaherpesvirus 1.
